The values below come from ChEMBL document CHEMBL6103596, “Design, Synthesis, and Biological Evaluation of BODIPY-Caged Resiquimod as a Dual-Acting Phototherapeutic” (J Med Chem, 2025).

Series [1] is described as follows: Thermal stability of compound in DMSO-d6 at 37.5 degree C measured after 1 day by 1H NMR spectroscopy analysis relative to control. The format is physicochemical. The note with it: 24 h. Summed up: (§1)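 Compound in DMSO-d6 followed by 1H NMR. Degradation taken from the intensity of three signals (one resiquimod, one BODIPY, and the linkage NH), each relative to the DMSO-d6 internal standard, and the three averaged.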

Series [2] deals with AD293. As to the kind of experiment: Cytotoxicity against human AD293 cells assessed as cell viability at 0.1 to 10 uM incubated for 24 hrs by MTT assay. Conditions: ad293, 24 h, dose 0.1-10 µM. The series is classed as toxicity, cell-based. Summed up: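 AD293 cells seeded at 4 × 10^4 cells/well in DMEM with 10% FBS. Next day, compound (100 nM, 1 μM, 10 μM) or vehicle added in serum-free DMEM for 24 h, no irradiation. MTT (5 mg/mL reagent) added for 3 h at 37 °C, formazan dissolved in DMSO, absorbance read at 590 nm. Triplicate wells, four independent experiments.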

Series [3] is described as follows: Upregulation of TNF-alpha mRNA expression in mouse RAW264.7 cells assessed as fold change at 100 nM preincubated with NAC followed by compound addition and measured after 30 mins under 650nm LED light irradiation by real-time PCR analysis. Conditions: 0.5 h. The series is classed as functional. Summed up:
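RAW264.7 cells seeded at 0.3 million per 35 mm dish. Next day, pretreated with 10 mM N-acetyl-cysteine for 30 min, then given 100 nM compound and 650 nm LED light for 30 min. Total RNA taken 24 h later and reverse transcribed with random primers. SYBR real-time PCR run for 40 cycles (95/60/72 °C). Quantities calculated by the Ct method. Results given as fold change, means ± SD.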
A general note: Quantitative PCR measures a nucleic acid by following its amplification.

The nature of series [4]: Thermal stability of compound in DMSO-d6 at 37.5 degree C measured after 2 days by 1H NMR spectroscopy analysis relative to control. The format is physicochemical. The note with it: 48 h; time 2 day. Summed up: as §1
Series [5] is described as follows: Photorelease activity of the compound in aqueous solution at 30 uM under 647 nm 400mW LED light by 1H NMR spectroscopy analysis. The series is classed as ADME. Conditions: buffer, time 10-40 min.
Series [6] can be described thus: Induction of superoxide anion radical assessed as DMPO-O2 radical adduct formation under light irradiation measured after 10 mins by ESR spectra analysis. The series is classed as functional. Summed up:
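ESR spectra recorded with DMPO as spin trap to detect superoxide and/or hydroxyl radical adducts, before and after 10 min irradiation of compound.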

Series [7] is described as follows: Photophysical property of the compound assessed as fluorescence quantum yield. The series is classed as physicochemical.
Series [8] concerns the target T1, Toll-like receptor 7 (Homo sapiens) (UniProt Q9NYK1).
T1 sequence (whole entry): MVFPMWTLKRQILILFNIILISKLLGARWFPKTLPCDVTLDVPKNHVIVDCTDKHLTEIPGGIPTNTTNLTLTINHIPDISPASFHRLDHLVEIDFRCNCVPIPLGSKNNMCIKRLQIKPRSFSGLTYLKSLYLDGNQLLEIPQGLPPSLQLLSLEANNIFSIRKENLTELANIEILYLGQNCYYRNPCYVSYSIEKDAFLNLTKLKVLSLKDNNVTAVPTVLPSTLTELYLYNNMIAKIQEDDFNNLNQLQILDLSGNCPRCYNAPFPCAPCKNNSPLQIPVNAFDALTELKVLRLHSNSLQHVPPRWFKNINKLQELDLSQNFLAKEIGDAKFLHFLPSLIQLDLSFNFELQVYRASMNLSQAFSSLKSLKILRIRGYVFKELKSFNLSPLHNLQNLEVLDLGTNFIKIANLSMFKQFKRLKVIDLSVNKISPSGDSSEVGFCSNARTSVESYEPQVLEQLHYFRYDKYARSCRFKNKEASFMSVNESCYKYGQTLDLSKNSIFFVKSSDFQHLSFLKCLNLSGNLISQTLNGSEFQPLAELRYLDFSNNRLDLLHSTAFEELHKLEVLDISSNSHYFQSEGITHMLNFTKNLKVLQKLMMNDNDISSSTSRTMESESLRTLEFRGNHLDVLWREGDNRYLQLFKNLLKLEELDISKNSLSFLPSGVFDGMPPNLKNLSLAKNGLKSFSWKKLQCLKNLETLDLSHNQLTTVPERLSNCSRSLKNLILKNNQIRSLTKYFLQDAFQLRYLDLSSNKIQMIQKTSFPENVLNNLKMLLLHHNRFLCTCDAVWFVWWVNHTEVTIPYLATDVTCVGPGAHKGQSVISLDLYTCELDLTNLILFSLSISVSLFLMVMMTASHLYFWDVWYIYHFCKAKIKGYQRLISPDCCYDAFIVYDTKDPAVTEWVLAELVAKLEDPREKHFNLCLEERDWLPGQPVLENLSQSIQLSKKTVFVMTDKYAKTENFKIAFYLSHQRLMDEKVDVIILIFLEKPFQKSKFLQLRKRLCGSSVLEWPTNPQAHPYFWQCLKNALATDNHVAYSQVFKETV
As to the kind of experiment: Activation of TLR7 in human AD293 cells assessed as IkappaB-alpha degradation at 10 uM preincubated with NAC followed by compound addition and measured after 30 mins by Western blot analysis. The format is cell-based. Summed up:
(§2)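 Stable TLR7-expressing AD293 line made by TLR7 plasmid transfection and hygromycin B selection (250 μg/mL, 10 days). Cells pretreated with N-acetyl-cysteine, then given 10 μM compound, with or without 30 min 650 nm red-light irradiation. Lysates run on 10% SDS-PAGE and blotted to PVDF. Total IκB probed (1:1000) with GAPDH loading control, ECL detection. Means of three experiments.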
A general note: In western blotting, separated proteins are transferred to a membrane and probed.

A short description of series [9]: Dark toxicity in human HeLa cells assessed as cell viability at 10 uM under dark condition and measured after 72 hrs by CCK-8 method relative to control. The series is classed as cell-based. The note with it: read-out: Activity. Summed up: (§3)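 A549, HaCaT and HeLa cells seeded at 2 × 10^3 cells/well in phenol red-free DMEM with 10% FBS. After 24 h, medium replaced with 1% DMSO containing 10 μM compound. After 90 min, one plate kept dark and one exposed to 530 or 650 nm LED (30 mW) for 15 min. Plates incubated 72 h, then CCK-8 read at 450 nm. Viability taken relative to dark control. Triplicates (HaCaT six).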
(In general: Formazan colour is commonly taken as a measure of viable cells.)

Series [10] has as its system AD293. As to the kind of experiment: Effect on morphological changes in human AD293 cells at 10 uM. The series is classed as functional, cell-based. Summed up:
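AD293 cells treated with 10 μM compound, followed by LED irradiation or kept unirradiated, then morphology examined by microscopy.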

A short description of series [11]: Thermal stability of compound in DMSO-d6 at 37.5 degree C measured before 24 hrs by 1H NMR spectroscopy analysis. The series is classed as physicochemical. Summed up:
as §1

Series [12] concerns the target T1, Toll-like receptor 7 (Homo sapiens). Briefly: Activation of TLR7 in human AD293 cells assessed as IkappaB-alpha degradation at 10 uM preincubated with NAC followed by compound addition and measured after 30 mins under 650nm red light irradiation by Western blot analysis. The format is cell-based. Conditions: filed as activator. Summed up: as §2
Series [13] in a line: Dark toxicity in human A549 cells assessed as cell viability at 10 uM under dark condition and measured after 72 hrs by CCK-8 method relative to control. The series is classed as cell-based. The note with it: read-out: Activity. Summed up: as §3
Series [14] in a line: Phototoxicity in human HaCaT cells assessed as cell viability at 10 uM under 530 ot 650nm 30 mW LED light irradiation and measured after 72 hrs by CCK-8 method relative to control. The series is classed as functional. Conditions: light or radiation study, read-out: Activity. Summed up: as §3
Series [15] in a line: Dark toxicity in human HaCaT cells assessed as cell viability at 10 uM under dark condition and measured after 72 hrs by CCK-8 method relative to control. The series is classed as cell-based. Conditions: read-out: Activity. Summed up:
as §3

Activity calls are given as the source filed them. The calls are words filed in the database; no cut-off is given here.

Turning to `CCOCc1nc2c(NC(=O)OCC3=C4C(C)=CC(/C=C/c5ccc(OCCOCCOCCOC)cc5)=[N+]4[B-](C)(C)n4c(/C=C/c5ccc(OCCOCCOCCOC)cc5)cc(C)c43)nc3ccccc3c2n1CC(C)(C)O`, the Activity is listed as 7% in series [1]; “Non-toxic” with AD293 [2]; 11% in series [4]; “Time-dependent-effect” in [5]; 0.411 in [7]; “Not_active” in series [11]. Besides, the “fold change (FC)” value in [3] was around 2. Further, the outcome (in series [6]; in series [8]; in the series on AD293 [10]) was inactive. Moreover, the viability at 72 h, 10 µM in [9] is 4%; in [13], 2%; in [15] it was 2%. Moreover, the outcome in [12] was Active. Also, in series [14], the viability at 10 µM amounted to 41%.
